# Measured values reported in ChEMBL document CHEMBL1828502, “Quinolinyl and quinolinyl N-oxide chalcones: synthesis, antifungal and cytotoxic activities” (Eur J Med Chem, 2011).
# Key:
# MCF7 = test: Anticancer activity against human MCF7 cells after 48 hrs by sulforhodamine B assay; assay type: functional, cell-based
# Procedure, shortened: (§1)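 Solid tumour lines from NCI (NCI colorimetric protocol), seeded and pre-incubated 24 h at 37 °C, 5% CO2, then exposed to compounds for 48 h. Proteins fixed with trichloroacetic acid, stained with sulforhodamine B, dye dissolved in 10 mM Tris, absorbance at 515 nm compared against initial-density control wells. IC50 from dose-response curves built with 1:2 serial dilutions; duplicate, repeated at least three times.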
# [1] = test system: Paracoccidioides brasiliensis; test: Antifungal activity against Paracoccidioides brasiliensis Pb18 by serial dilution method; assay type: functional
# Candida parapsilosis = test: Antifungal activity against Candida parapsilosis by two fold serial dilution method; assay type: functional; conditions: Lodderomyces parapsilosis
# Procedure, shortened: (§2)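 Broth microdilution MIC following CLSI M27-A2 with twofold serial dilutions; strains ATCC 18804 (C. albicans), ATCC 22019 (C. parapsilosis), ATCC 750 (C. tropicalis), ATCC 32608 (C. gattii), kept on Sabouraud dextrose agar at 4 °C. Amphotericin B and trimethoprim/sulfamethoxazole served as positive controls.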
# Candida tropicalis [2] = test: Antifungal activity against Candida tropicalis by two fold serial dilution method; assay type: functional; procedure, shortened: as §2
# Candida albicans = test: Antifungal activity against Candida albicans by two fold serial dilution method; assay type: functional; procedure, shortened: as §2
# [3] = test system: Cryptococcus gattii species complex; test: Antifungal activity against Cryptococcus gattii by two fold serial dilution method after 3 days by broth microdilution method in presence of 1 M osmotic stabilizer sorbitol; assay type: functional, Cryptococcus bacillisporus; conditions: 72 h
# Candida tropicalis [4] = test: Antifungal activity against Candida tropicalis after 2 days by broth microdilution method in presence of 1 M osmotic stabilizer sorbitol; assay type: functional; conditions: 48 h
# [5] = test system: Cryptococcus gattii species complex; test: Antifungal activity against Cryptococcus gattii by two fold serial dilution method; assay type: functional, Cryptococcus bacillisporus; procedure, shortened: as §2
# [6] = test system: Paracoccidioides brasiliensis; test: Antifungal activity against Paracoccidioides brasiliensis Pb18 after 10 days by broth microdilution method in presence of 1 M osmotic stabilizer sorbitol; assay type: functional; conditions: 240 h
# UACC-62 = test: Anticancer activity against human UACC62 cells after 48 hrs by sulforhodamine B assay; assay type: functional, cell-based; procedure, shortened: as §1
# Jurkat = test: Anticancer activity against human Jurkat cells after 48 hrs by MTT assay; assay type: functional, cell-based
# Procedure, shortened: (§3)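 HL60 and Jurkat leukemia lines plated at 50,000 and 100,000 cells/well respectively and pre-incubated 24 h at 37 °C, 5% CO2. Compounds dissolved in DMSO and tested over a concentration range of […] for 48 h. Viability read by MTT reduction (4 h), formazan dissolved in acidic isopropanol, OD 590 nm. Values normalized to 0.05% DMSO control; IC50 taken graphically from dose-effect curves. Triplicate, three separate days.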
# HL-60 = test: Anticancer activity against human HL60 cells after 48 hrs by MTT assay; assay type: functional, cell-based; procedure, shortened: as §3
# TK-10 = test: Anticancer activity against human TK10 cells after 48 hrs by sulforhodamine B assay; assay type: functional, cell-based; procedure, shortened: as §1
# [7] = Homo sapiens, HL-60, 48 h, read-out: IC50
# [8] = Homo sapiens, MCF7, 48 h, read-out: IC50
# [9] = Homo sapiens, UACC-62, 48 h, read-out: IC50
# [10] = Homo sapiens, TK-10, 48 h, read-out: IC50
# [11] = Homo sapiens, Jurkat, 48 h, read-out: IC50
Structure (SMILES),IC50 (MCF7; mcf7),MIC [1] [µg/mL],MIC (Candida parapsilosis) [µg/mL],MIC (Candida tropicalis [2]) [µg/mL],MIC (Candida albicans) [µg/mL],MIC [3] [µg/mL],MIC (Candida tropicalis [4]) [µg/mL],MIC [5] [µg/mL],MIC [6] [µg/mL],IC50 (UACC-62; uacc-62),IC50 (Jurkat; jurkat),IC50 (HL-60; [7]) [µg/mL],IC50 (TK-10; tk-10),IC50 (MCF7; [8]) [µg/mL],IC50 (UACC-62; [9]) [µg/mL],IC50 (HL-60; hl-60),IC50 (TK-10; [10]) [µg/mL],IC50 (Jurkat; [11]) [µg/mL]
Cc1ccc(C(=O)/C=C/c2ccc3ncccc3c2)cc1,Not Active,7.8,> 500,> 500,> 500,> 31.2,> 31.2,> 500,7.8,Not Active,Not Active,8.28,Not Active,–,–,–,–,–
O=C(/C=C/c1ccc2ncccc2c1)c1ccccc1,–,–,> 500,> 500,> 500,–,–,125,–,–,Not Active,–,–,1.1,3.83,Not Active,7,–
COc1ccc(C(=O)/C=C/c2ccc3ncccc3c2)cc1,–,62.5,> 500,> 500,> 500,–,–,> 500,–,–,–,12.6,Not Active,0.19,22.5,–,–,19.6
O=C(/C=C/c1ccc2ncccc2c1)c1ccc([N+](=O)[O-])cc1,–,500,> 500,> 500,> 500,–,–,> 500,–,–,–,–,–,–,–,–,–,–
O=C(/C=C/c1ccc2ncccc2c1)c1ccc(F)cc1,–,7.8,> 500,> 500,> 500,> 31.2,> 31.2,500,7.8,–,–,20.8,–,6.3,5.6,–,1,26.5
O=C(/C=C/c1ccc2ncccc2c1)c1ccc(Br)cc1,–,> 500,> 500,> 500,> 500,–,–,> 500,–,–,–,–,–,–,–,–,–,–
O=C(/C=C/c1ccc2ncccc2c1)c1ccc(Cl)cc1,–,62.5,> 500,> 500,> 500,–,–,> 500,–,Not Active,–,8.8,Not Active,0.96,–,–,–,15
O=C(/C=C/c1ccc2c(ccc[n+]2[O-])c1)c1ccccc1,Not Active,62.5,> 500,> 500,> 500,–,–,250,–,Not Active,Not Active,4.9,Not Active,–,–,–,–,–
Cc1ccc(C(=O)/C=C/c2ccc3c(ccc[n+]3[O-])c2)cc1,–,125,> 500,> 500,> 500,–,–,500,–,–,–,20.3,–,8.3,5.3,–,1,32.5
COc1ccc(C(=O)/C=C/c2ccc3c(ccc[n+]3[O-])c2)cc1,–,15.6,> 500,> 500,> 500,> 31.2,> 31.2,> 500,15.6,–,–,14.8,–,1.15,4.3,–,5.25,36.3
O=C(/C=C/c1ccc2c(ccc[n+]2[O-])c1)c1ccc([N+](=O)[O-])cc1,–,500,> 500,> 500,> 500,–,–,> 500,–,–,–,–,–,–,–,–,–,–
O=C(/C=C/c1ccc2c(ccc[n+]2[O-])c1)c1ccc(Br)cc1,–,62.5,> 500,> 500,> 500,–,–,62.5,–,–,–,2.6,–,6.6,4.7,–,1.1,65.5
C[n+]1cccc2cc(/C=C/C(=O)c3ccccc3)ccc21.[I-],Not Active,500,> 500,125,> 500,–,–,31.2,–,Not Active,Not Active,–,Not Active,–,–,Not Active,–,–
C[n+]1cccc2cc(/C=C/C(=O)c3ccc(F)cc3)ccc21.[I-],Not Active,–,> 500,62.5,500,62.5,> 31.2,15.6,> 31.2,Not Active,Not Active,–,Not Active,–,–,Not Active,–,–
C[C@@H]1[C@H](O)[C@@H](C)/C=C/C=C/C=C/C=C/C=C/C=C/C=C/[C@H](O[C@@H]2O[C@H](C)[C@@H](O)[C@H](N)[C@@H]2O)C[C@@H]2O[C@](O)(C[C@@H](O)C[C@@H](O)[C@H](O)CC[C@@H](O)C[C@@H](O)CC(=O)O[C@H]1C)C[C@H](O)[C@H]2C(=O)O [AMPHOTERICIN B],–,0.006,0.5,0.25,1,–,–,1.2,–,–,–,–,–,–,–,–,–,–
COc1cc([C@@H]2c3cc4c(cc3[C@@H](O[C@@H]3O[C@@H]5CO[C@@H](C)O[C@H]5[C@H](O)[C@H]3O)[C@H]3COC(=O)[C@H]23)OCO4)cc(OC)c1O [ETOPOSIDE],–,–,–,–,–,–,–,–,–,–,–,0.47,–,0.03,1.4,–,20.4,2.8
